One compound from ChEMBL document CHEMBL1765069, “Decahydroquinoline amides as highly selective CB2 agonists: role of selectivity on in vivo efficacy in a rodent model of analgesia” (Bioorg Med Chem Lett, 2011) can be followed below.

By IC50 is commonly meant the concentration that inhibits the measured activity by half. As usually defined, the Emax is the size of the effect at its maximum, as opposed to the concentration needed. The term inhibition in vivo denotes the change of the read-out against control, counted positive when it falls. As a reminder, the Papp is the rate of passage across a membrane or cell layer, normalised by area and donor concentration. A lower Papp goes with slow passage.

SMILES strings stand for the structures.

The target in data set [1] is T1, Cannabinoid receptor 2 (Rattus norvegicus, UniProt Q9QZN9).
T1 sequence (Q9QZN9 whole entry): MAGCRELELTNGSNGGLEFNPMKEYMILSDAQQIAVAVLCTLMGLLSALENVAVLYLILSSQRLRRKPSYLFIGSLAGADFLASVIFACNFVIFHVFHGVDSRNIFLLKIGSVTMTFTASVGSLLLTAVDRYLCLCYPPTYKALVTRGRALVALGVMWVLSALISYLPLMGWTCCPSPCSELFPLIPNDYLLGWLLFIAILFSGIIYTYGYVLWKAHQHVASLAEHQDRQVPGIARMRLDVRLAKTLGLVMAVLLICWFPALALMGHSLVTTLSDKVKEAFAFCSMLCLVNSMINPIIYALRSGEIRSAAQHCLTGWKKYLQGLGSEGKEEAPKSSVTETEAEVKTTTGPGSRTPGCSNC
The data set can be described thus: Agonist activity at rat CB2 receptor expressed in CHOK1 cells assessed as inhibition of forskolin-induced cAMP production treated 15 mins before forskolin challenge measured after 1 hr by HTRF assay. The class given is functional, cell-based, CHO-K1. Put shortly:
(§1)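 CHO-K1 cells (1000 per well) expressing human or rat CB1 or CB2 were preincubated with compound for 15 min at room temperature. Forskolin was then added at its EC70 for 30 min at room temperature. cAMP was detected by HTRF (d2-cAMP plus anti-cAMP cryptate) after a final 1 h incubation at room temperature. Values are reported as IC50 with % Emax.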
For orientation: Changes in cAMP serve as a functional read-out for many G protein-coupled receptors.

The target in data set [2] is T2, Cannabinoid receptor 1 (Homo sapiens, UniProt P21554). The data set is described as follows: Agonist activity at human CB1 receptor expressed in CHOK1 cells assessed as inhibition of forskolin-induced cAMP production treated 15 mins before forskolin challenge measured after 1 hr by HTRF assay relative to control. The class given is functional, cell-based. As to conditions: CHO-K1. Summed up: (§2)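 CHO-K1 cells (1000 per well) expressing human or rat CB1 or CB2 were preincubated with compound at room temperature for 15 min. Forskolin at EC70 was then added for a further 30 min at room temperature. cAMP was read by HTRF (d2-cAMP plus anti-cAMP-cryptate, final 1 h at room temperature). IC50 and % Emax were reported.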
T2 sequence (P21554 whole entry): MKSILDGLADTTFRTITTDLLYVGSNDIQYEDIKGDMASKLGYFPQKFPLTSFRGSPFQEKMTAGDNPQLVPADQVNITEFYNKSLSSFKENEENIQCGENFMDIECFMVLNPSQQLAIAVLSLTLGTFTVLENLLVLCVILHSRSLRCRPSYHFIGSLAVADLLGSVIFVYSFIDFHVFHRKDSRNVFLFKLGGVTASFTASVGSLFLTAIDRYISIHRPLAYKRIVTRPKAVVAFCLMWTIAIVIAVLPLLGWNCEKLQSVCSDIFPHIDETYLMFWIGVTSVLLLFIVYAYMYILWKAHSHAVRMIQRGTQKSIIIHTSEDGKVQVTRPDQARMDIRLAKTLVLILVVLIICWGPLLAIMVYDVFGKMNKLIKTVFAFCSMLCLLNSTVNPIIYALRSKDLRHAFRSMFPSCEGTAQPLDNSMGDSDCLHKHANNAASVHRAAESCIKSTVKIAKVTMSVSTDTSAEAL

Data set [3] deals with Cannabinoid receptor 1 (Rattus norvegicus) (UniProt P20272). The data set is described as follows: Agonist activity at rat CB1 receptor expressed in CHOK1 cells assessed as inhibition of forskolin-induced cAMP production treated 15 mins before forskolin challenge measured after 1 hr by HTRF assay relative to control. As to conditions: CHO-K1. The class given is functional, cell-based. Summed up: as §2
Chain of Cannabinoid receptor 1 (Rattus norvegicus) (P20272 whole entry): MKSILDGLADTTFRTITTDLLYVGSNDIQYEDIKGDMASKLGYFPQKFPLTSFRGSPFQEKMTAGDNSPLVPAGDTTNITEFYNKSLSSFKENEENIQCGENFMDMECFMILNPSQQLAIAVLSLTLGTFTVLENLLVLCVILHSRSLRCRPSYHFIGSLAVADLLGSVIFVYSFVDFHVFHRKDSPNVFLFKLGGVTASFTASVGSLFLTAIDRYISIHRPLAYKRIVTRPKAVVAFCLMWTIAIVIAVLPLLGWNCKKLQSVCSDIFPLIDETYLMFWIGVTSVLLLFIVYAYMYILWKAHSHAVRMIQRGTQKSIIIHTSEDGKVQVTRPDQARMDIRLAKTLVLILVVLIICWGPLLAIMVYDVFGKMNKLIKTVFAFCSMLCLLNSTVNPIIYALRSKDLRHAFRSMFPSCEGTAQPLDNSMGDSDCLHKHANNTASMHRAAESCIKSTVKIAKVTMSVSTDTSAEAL

For another data set, the system named is Brain. The data set is described as follows: Drug level in rat complete Freund's adjuvant-induced inflammation model brain at 30 mg/kg, sc. The class given is ADME, organism-based. More on the design: dose 30 mg/kg, route subcutaneous. As to conditions: in vivo, read-out: Drug uptake. Put shortly:
(§3)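 In the rat CFA hyperalgesia experiments, after 30 mpk subcutaneous dosing, compound levels (nM) were measured in plasma, brain homogenate and cerebrospinal fluid.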

For data set [4], the system named is Rattus norvegicus. The data set can be described thus: Antiinflammatory activity in rat assessed as inhibition of complete Freund's adjuvant-induced paw withdrawal threshold at 30 mg/kg, sc after 60 mins (reference value: 11%). It is filed as functional. As to conditions: 1 h, route subcutaneous. Put shortly: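 Rat complete Freund's adjuvant hyperalgesia model. Compound was given subcutaneously at 10, 30 or 100 mpk. Paw withdrawal threshold was read at the 60 min timepoint and expressed as % reversal.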

The target in data set [5] is Cannabinoid receptor 1 (Rattus norvegicus, UniProt P20272). The data set can be described thus: Agonist activity at rat CB1 receptor expressed in CHOK1 cells assessed as inhibition of forskolin-induced cAMP production treated 15 mins before forskolin challenge measured after 1 hr by HTRF assay. The class given is functional, cell-based, CHO-K1. Summed up: as §1
Chain of Cannabinoid receptor 1 (Rattus norvegicus, UniProt P20272) (P20272 whole entry): as above
Data set [6] concerns the target T3, Cannabinoid receptor 2 (Homo sapiens, UniProt P34972). The data set can be described thus: Agonist activity at human CB2 receptor expressed in CHOK1 cells assessed as inhibition of forskolin-induced cAMP production treated 15 mins before forskolin challenge measured after 1 hr by HTRF assay. The class given is functional, cell-based, CHO-K1. Summed up:
as §1

For another data set, the system named is Plasma. The data set can be described thus: Drug level in rat complete Freund's adjuvant-induced inflammation model plasma at 30 mg/kg, sc. It is filed as ADME, organism-based. More on the design: dose 30 mg/kg, route subcutaneous. As to conditions: in vivo, read-out: Drug uptake. Summed up:
as §3

The test system of the next data set is Cerebrospinal fluid. The data set is described as follows: Drug level in rat complete Freund's adjuvant-induced inflammation model cerebrospinal fluid at 30 mg/kg, sc. It is filed as ADME, organism-based. More on the design: dose 30 mg/kg, route subcutaneous. As to conditions: in vivo, read-out: Drug uptake. Summed up: as §3
Data set [7] deals with T2, Cannabinoid receptor 1. The data set can be described thus: Agonist activity at human CB1 receptor expressed in CHOK1 cells assessed as inhibition of forskolin-induced cAMP production treated 15 mins before forskolin challenge measured after 1 hr by HTRF assay. The class given is functional, cell-based, CHO-K1. Put shortly: as §1
Data set [8] deals with T4, Cannabinoid receptor 2 (Rattus norvegicus) (UniProt Q9QZN9).
T4 sequence (whole entry): T1 sequence (Q9QZN9 whole entry)
The data set can be described thus: Agonist activity at rat CB2 receptor expressed in CHOK1 cells assessed as inhibition of forskolin-induced cAMP production treated 15 mins before forskolin challenge measured after 1 hr by HTRF assay relative to control. As to conditions: CHO-K1. The class given is functional, cell-based. Summed up: as §2

For data set [9], the target named is T3, Cannabinoid receptor 2. The data set can be described thus: Agonist activity at human CB2 receptor expressed in CHOK1 cells assessed as inhibition of forskolin-induced cAMP production treated 15 mins before forskolin challenge measured after 1 hr by HTRF assay relative to control. The class given is functional, cell-based. As to conditions: CHO-K1. Put shortly:
as §2

The species named for data set [10] is Rattus norvegicus.

T3 sequence (P34972 whole entry): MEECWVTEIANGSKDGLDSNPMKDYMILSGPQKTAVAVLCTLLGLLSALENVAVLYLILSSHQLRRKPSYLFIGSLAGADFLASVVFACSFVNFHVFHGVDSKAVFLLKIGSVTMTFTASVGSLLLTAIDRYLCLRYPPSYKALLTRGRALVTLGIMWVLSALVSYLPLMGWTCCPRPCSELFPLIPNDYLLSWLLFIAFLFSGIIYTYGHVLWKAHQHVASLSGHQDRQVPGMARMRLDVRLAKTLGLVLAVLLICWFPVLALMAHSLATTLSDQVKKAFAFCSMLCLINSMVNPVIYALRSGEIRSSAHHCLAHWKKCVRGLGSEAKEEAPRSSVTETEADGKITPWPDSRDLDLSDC

With `CN1CCOC[C@H]1C(=O)N1CC[C@@](O)(c2ccccc2)[C@@H]2CCCC[C@@H]21`, the IC50 at Cannabinoid receptor 2 [1] was 81 nM; on Cannabinoid receptor 1 [5] it was above 17000 nM; at Cannabinoid receptor 2 [6] it was 16 nM; at Cannabinoid receptor 1 [7], above 17000 nM. The Emax at Cannabinoid receptor 1 [2] was found to be 11%; in data set [3], 8%; in [8], 98%; at Cannabinoid receptor 2 [9], 101%. The concentration in the data set on Brain amounted to 9.8 µM; in the data set with Plasma, 6.6 µM; in the data set on Cerebrospinal fluid, 1.5 µM. For the same compound, the inhibition in vivo at 30 mg/kg in the data set with Rattus norvegicus [4] amounted to 3.3%. In the data set listed under Rattus norvegicus [10], this compound showed a Papp of 39 ×10⁻⁶ cm/s.
